Assay outcomes as filed in PubChem.
Xi reactivation: activators of inactive X chromosome reactivation, primary screen, imaging, XiGFP fibroblasts, GFP high-content imaging, set 2 | actives 0.055% (n = 360,000) | activation, % at 7.58 µM | XiGFP mouse fibroblasts, % GFP-positive cells imaging, 3 d; cells co-treated with 5-aza-dC sensitizer; scaled so ellipticine positive control = 100%;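 active = mean normalized replicate activation at least 10% and every replicate at or above 10%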;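 note: 0% = median of on-plate neutral control wells and 100% = ellipticine 6 µM median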
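assay system = SV40-immortalized XiGFP fibroblast cells, line 68-5-11 | buffer or medium = DMEM plus 5-aza-dC sensitizer | doses = single-point pinned compound dosing | times = 3-day compound exposure, then 15 min fixation at room temperature | benchmarks = positive control ellipticine, 6 µM final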
E-selectin induc: E-selectin induction in HUVECs, primary screen, imaging, HUVEC, immunofluorescence imaging, single point; actives 0.37% (n = 260,000); P16581; activation, % at 7.58 µM; normalized: neutral wells 0, TNF-alpha wells 100;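 active = mean E-selectin-positive cell signal at least 10% of the positive control, reached in at least 60% of replicates, without over 20% cell loss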
Target sequence (P16581 whole entry, looked up): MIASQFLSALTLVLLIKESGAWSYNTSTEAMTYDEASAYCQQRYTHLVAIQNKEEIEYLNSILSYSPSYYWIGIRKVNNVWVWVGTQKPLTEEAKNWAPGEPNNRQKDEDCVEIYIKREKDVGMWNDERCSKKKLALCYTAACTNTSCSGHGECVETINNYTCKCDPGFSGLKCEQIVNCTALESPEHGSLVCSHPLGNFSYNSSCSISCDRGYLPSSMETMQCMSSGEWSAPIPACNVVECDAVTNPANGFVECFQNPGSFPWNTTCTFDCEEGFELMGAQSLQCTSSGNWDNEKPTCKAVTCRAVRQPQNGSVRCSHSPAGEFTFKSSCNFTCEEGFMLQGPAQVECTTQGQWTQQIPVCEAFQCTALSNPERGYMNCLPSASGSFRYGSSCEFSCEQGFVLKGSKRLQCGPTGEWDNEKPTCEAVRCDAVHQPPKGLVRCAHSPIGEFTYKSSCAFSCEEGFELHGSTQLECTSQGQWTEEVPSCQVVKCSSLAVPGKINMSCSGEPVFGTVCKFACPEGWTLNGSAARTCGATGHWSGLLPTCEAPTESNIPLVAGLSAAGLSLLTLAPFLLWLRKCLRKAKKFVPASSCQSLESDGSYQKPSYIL
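Test system – human umbilical vein endothelial cells (HUVEC), E-selectin induction · Input – 3,000 HUVEC seeded per well · Buffer or medium – EGM-2, gelatin · Compound dosing – single-point compound dose · Detection – immunofluorescence imaging · Measure – percent E-selectin-positive cells · Controls – TNF-alpha high, DMSO low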
* hit, by the source's call; / = no result shown. The entries come from a sample that favours hits as a whole.

SMILES	Xi reactivation	E-selectin induc
C[C@@H]1CN(C)C(=O)Cc2cc(N)ccc2O[C@@H]1CN(C)C(=O)OC(C)(C)C	0	/
COc1cccc(CNC(=O)CN2C(=O)COc3ccc(S(=O)(=O)N4CCCCCC4)cc32)c1	0	43*
CCCCNC(=O)N1CCN(c2ccccc2OCC)CC1	0	88*
O=C(Nc1cccc(S(=O)(=O)NCc2ccco2)c1)c1cccc(Cl)c1	0	200*
CCCNS(=O)(=O)c1ccc2c(c1)n(C)c(=O)n2C	0	/
C[C@H]1CN([C@@H](C)CO)C(=O)c2cc(NS(=O)(=O)c3ccccc3)ccc2O[C@H]1CN(C)C(=O)Nc1cccc2ccccc12	0	0
C[C@H](CO)N1C[C@H](C)[C@H](CN(C)C(=O)Nc2ccc3c(c2)OCO3)Oc2ccc(NC(=O)CCCCCC(=O)Nc3ccccc3N)cc2C1=O	0	23
COc1ccc2c3c(n(C)c2c1)[C@@H](CO)N(C(=O)Nc1ccc(F)cc1)CC31CCN(CC2CCOCC2)CC1	0	/
C[C@@H]1CN([C@H](C)CO)S(=O)(=O)c2ccc(C#Cc3ccncc3)cc2O[C@@H]1CN(C)C(=O)C1CCOCC1	-1	0
N#C/C(=C(/O)c1ccc([N+](=O)[O-])o1)c1nc2ccccc2[nH]1	0	/
COc1ccc2c3c([nH]c2c1)[C@H](CO)N(C(=O)NC(C)C)CC31CN(C(=O)c2ccccn2)C1	0	/
CC(C)(C)[S@](=O)N1Cc2cc(C(=O)N[C@@H]3CCN(Cc4ccccc4)C3)nc(-c3cccc(-c4cccnc4)c3)c2[C@@H]1CCO	0	0
CCN1C(=O)C(=O)c2cc(C)ccc21	1	0
COc1ccc(Nc2ccccc2N)cc1	1	37*
S=C1NCN(Cc2ccccc2)CN1	0	/
C[C@H](CO)N1C[C@H](C)[C@@H](CN(C)Cc2ccc(Oc3ccccc3)cc2)Oc2ccc(NC(=O)Cn3cnnn3)cc2C1=O	0	-9
OCCN1CCN(c2nc(-c3ccccc3)c3cc(Br)ccc3n2)CC1	0	0
C[C@@H]1CN([C@@H](C)CO)C(=O)c2cc(NC(=O)C3CCCCC3)ccc2O[C@@H](C)CCCCO[C@H]1CN(C)S(C)(=O)=O	-1	0
CC(=O)c1cccc(NC(=O)C2=CN3CCS(=O)(=O)N=C3C=C2)c1	0	75*
OC(COC(c1ccccc1)c1ccccc1)CN1CCOCC1 (stereo not given)	0	72*
CC(=O)Oc1ccc(N2C(=O)c3cccc4c([N+](=O)[O-])ccc(c34)C2=O)cc1	0	/
COc1ccc(CNC(=O)c2cc3c(c(-c4cccc(-c5ccc(C#N)cc5)c4)n2)[C@H](CCO)N([S@@](=O)C(C)(C)C)C3)cc1	0	5
CO[C@H]1CN(C)C(=O)c2cc(NC(=O)Nc3ccc(Cl)cc3)ccc2OC[C@H](C)NC[C@H]1C	0	66*
COc1cccc2c1C(=O)c1c(O)c3c(c(O)c1C2=O)CC(O)(C(C)=O)CC3OC1CC(N(C)C)C(O)C(C)O1 (stereo not given)	0	/
NS(=O)(=O)c1cccc(NC(=O)COC(=O)Cc2ccc(S(=O)(=O)N3CCOCC3)s2)c1	140*	/
SMILES	Xi reactivation	E-selectin induc
O=c1[nH]c(=O)n([C@H]2C[C@H](O)[C@@H](CO)O2)cc1C(F)(F)F	25*	1
COc1ccc2c3c([nH]c2c1)[C@H](CO)NCC31CCN(C(=O)Cc2ccncc2)CC1	0	/
C[C@@H]1CN([C@@H](C)CO)C(=O)c2cc(NC(=O)Cc3cn(C)c4ccccc34)ccc2O[C@H]1CN(C)Cc1ccc2c(c1)OCO2	0	39*
CCN1[C@@H]2c3ccc(-c4cccc(F)c4)c(=O)n3C[C@@H]2[C@@H](CO)[C@@H]1C(=O)N(C)C	0	0
CCC(=O)Nc1ccc2c(c1)OC[C@H](C)N(C(=O)Cc1cccnc1)C[C@H](C)[C@@H](OC)CN(C)C2=O	0	/
O=C(CSc1ccc2c(c1)OCCO2)N1CCN(c2ccccc2O)CC1	0	/
Cc1ccc(S(=O)(=O)N(C)C[C@H]2Oc3ccc(NC(=O)Nc4cccc5ccccc45)cc3C(=O)N([C@H](C)CO)C[C@@H]2C)cc1	0	0
O=C(CN1CCOCC1)N[C@H]1CC[C@H](CCn2cc(C3CCCC3)nn2)O[C@@H]1CO	0	0
COc1ccc2c3c(n(C)c2c1)[C@@H](CO)N(S(C)(=O)=O)CC31CCN(C(=O)CN(C)C)CC1	0	0
CC(C)(C)C(=O)/C=c1\s/c(=C\c2ccc(-c3ccc([N+](=O)[O-])cc3)o2)c(=O)n1CC(=O)NC(N)=O	110*	6
CC(C)NC(=O)N(C)C[C@@H]1Oc2ccc(NC(=O)Cc3cn(C)c4ccccc34)cc2C(=O)N([C@@H](C)CO)C[C@@H]1C	0	5
CC(=O)Nc1cccc2c1O[C@@H](CN(C)C(=O)OC(C)(C)C)[C@H](C)CN(C)C2=O	0	/
FC(F)(F)c1ccc2c(c1)NCC1CCCN21 (stereo not given)	0	5
CC(OC(=O)c1nsc(Cl)c1Cl)C(=O)NCCc1ccccc1 (stereo not given)	0	29*
CC(=O)N(C)C[C@H]1Oc2c(NC(=O)NC(C)C)cccc2C(=O)N(C)C[C@H]1C	0	/
O=C(COC(=O)Cc1cccs1)Nc1cccc(S(=O)(=O)N2CCOCC2)c1	0	0
CCNC(=O)/C=C/c1ccccc1[N+](=O)[O-]	0	31*
COc1ccc(C(=O)N2CC(=O)Nc3ccc(C)cc3C2c2ccccc2)cc1 (stereo not given)	0	0
COc1ccc(NC(=O)Nc2cccc3c2O[C@H](CN(C)C(=O)NC2CCCCC2)[C@H](C)CN([C@H](C)CO)C3=O)cc1	0	32*
CC(C)(C)C(=O)/C(=C/c1cccc([N+](=O)[O-])c1)n1cncn1	1	/
C=C(C)CCC(C)N1CCC(n2nccc2NC(=O)CCOc2ccccc2)CC1 (stereo not given)	0	44*
CCOC(=O)N1CCN=C1SCc1ccc(Cl)c(Cl)c1	0	119*
CN(C)CCCN1C(=O)c2cccc3c(Br)ccc(c23)C1=O	0	/
CCOC(=O)CSc1nc(C2CC2)cc(-c2ccc(Cl)cc2)c1C#N	0	0
CN(C(=O)COC(=O)c1n[nH]c(=O)c2ccccc12)c1ccccc1	0	38*
Cc1cc(C)c(S(=O)(=O)NCCn2c(C)cc3ccccc32)c(C)c1	0	101*
CS(=O)(=O)N1C2CN(CC(F)(F)F)CC1C2c1ccc(Br)cc1 (stereo not given)	0	/
